Results: ChEMBL document CHEMBL2062383, “Synthesis and antibacterial activity of 6-O-(heteroaryl-isoxazolyl)propynyl 2-fluoro ketolides” (2012)
Converted amounts (≈) assume the structure as drawn. The source made the active and inactive calls. No cut-off for these calls is given here.

Tests used:
Streptococcus pneumoniae [1] = test: Antibacterial activity against erythromycin-resistant Streptococcus pneumoniae 205 expressing ermB ribosomal methylase by broth microdilution method; format: functional
How it was run: (§1)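 MIC by broth microdilution, following Clinical and Laboratory Standards Institute guidelines for S. pneumoniae and S. pyogenes.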

Streptococcus pneumoniae [2] = test: Antibacterial activity against Streptococcus pneumoniae 210 expressing mefA efflux pump by broth microdilution method; format: functional
How it was run: (§2)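 MIC by broth microdilution following CLSI guidelines for S. pneumoniae and H. influenzae.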

Haemophilus influenzae [3] = test: Antibacterial activity against Haemophilus influenzae ATCC 43095 by broth microdilution method; format: functional; how it was run: as §2
Streptococcus pneumoniae [4] = test: Antibacterial activity against eryhtromycin-susceptible Streptococcus pneumoniae ATCC 49619 by broth microdilution method; format: functional; how it was run: as §1
Streptococcus pyogenes = test: Antibacterial activity against erythromycin-resistant Streptococcus pyogenes 1104 expressing ermB ribosomal methylase by broth microdilution method; format: functional; how it was run: as §1
Haemophilus influenzae [5] = test: Ratio of clarithromycin MIC to compound MIC for Haemophilus influenzae ATCC 43095; format: functional
Streptococcus pneumoniae [6] = test: Ratio of clarithromycin MIC to compound MIC for eryhtromycin-susceptible Streptococcus pneumoniae ATCC 49619; format: functional
Streptococcus pneumoniae [7] = test: Antibacterial activity against erythromycin-resistant Streptococcus pneumoniae 1101 expressing ermB ribosomal methylase infected in po dosed CBA/JN mouse assessed as decrease in bacterial count in lungs administered QD 1 day post-inoculation for 2 days measured after 1 day; format: functional, organism-based
How it was run: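 Five-week-old male CBA/JN mice were inoculated intranasally with erm(B) S. pneumoniae 1101 at 5.5×10^4 CFU/mouse. Oral dosing once daily started the day after inoculation and continued for 2 days. Lung bacterial counts were taken the day after the last dose. Data are given as mean ± S.E., with Steel's test versus untreated control.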

Streptococcus pneumoniae [8] = test: Antibacterial activity against erythromycin-resistant Streptococcus pneumoniae 1101 expressing ermB ribosomal methylase by broth microdilution method; format: functional; how it was run: as §1
Haemophilus influenzae [9] = test: Antibacterial activity against Haemophilus influenzae ATCC 43095 infected in po dosed ICR mouse assessed as decrease in bacterial count in lungs administered QD 1 day post-inoculation for 2 days measured after 1 day; format: functional, organism-based
How it was run: (§3)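 Four-week-old male ICR mice were inoculated intratracheally with 5.2×10^6 CFU/mouse. Oral dosing began the day after inoculation, once daily for 2 days. Lung bacterial counts were taken the day after the last dose and are given as mean ± S.E. versus untreated control, with Steel's test.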

Haemophilus influenzae [10] = test: Antibacterial activity against Haemophilus influenzae ATCC 43095 infected in ICR mouse assessed as decrease in bacterial count in lungs at 50 mg/kg, po administered QD 1 day post-inoculation for 2 days measured after 1 day; format: functional, organism-based; design: dose 50 mg/kg; how it was run: as §3

Row | Compound | MIC (Streptococcus pneumoniae [1]) | MIC (Streptococcus pneumoniae [2]) | MIC (Haemophilus influenzae [3]) | MIC (Streptococcus pneumoniae [4]) | MIC (Streptococcus pyogenes) | Ratio (Haemophilus influenzae [5]) | Ratio (Streptococcus pneumoniae [6]) | Activity (Streptococcus pneumoniae [7]) | MIC (Streptococcus pneumoniae [8]) | Activity (Haemophilus influenzae [9]) | Activity (Haemophilus influenzae [10])
1 | CC[C@H]1OC(=O)[C@H](C)[C@@H](O[C@H]2C[C@@](C)(OC)[C@@H](O)[C@H](C)O2)[C@H](C)[C@@H](O[C@@H]2O[C@H](C)C[C@H](N(C)C)[C@H]2O)[C@](C)(OC)C[C@@H](C)C(=O)[C@H](C)[C@@H](O)[C@]1(C)O [CLARITHROMYCIN] | > 128 µg/mL | 2 µg/mL (≈ 2.67 µM) | 4 µg/mL (≈ 5.35 µM) | 0.03 µg/mL (≈ 0.0401 µM) | > 128 µg/mL | – | – | – | – | – | –
2 | CC[C@H]1OC(=O)[C@@](C)(F)C(=O)[C@H](C)[C@@H](O[C@@H]2O[C@H](C)C[C@H](N(C)C)[C@H]2O)[C@](C)(OCC#Cc2cc(-c3cnc(N)nc3)no2)C[C@@H](C)C(=O)[C@H](C)[C@H]2NC(=O)O[C@@]21C | 0.008 µg/mL (≈ 0.00982 µM) | 0.03 µg/mL (≈ 0.0368 µM) | 2 µg/mL (≈ 2.45 µM) | 0.008 µg/mL (≈ 0.00982 µM) | 0.06 µg/mL (≈ 0.0736 µM) | 2 | 4 | Dose-dependent effect | 0.008 µg/mL (≈ 0.00982 µM) | Dose-dependent effect | –
3 | CC[C@H]1OC(=O)[C@H](C)[C@@H](O[C@H]2C[C@@](C)(OC)[C@@H](O)[C@H](C)O2)[C@H](C)[C@@H](O[C@@H]2O[C@H](C)C[C@H](N(C)C)[C@H]2O)[C@](C)(O)C[C@@H](C)CN(C)[C@H](C)[C@@H](O)[C@]1(C)O [AZITHROMYCIN] | > 128 µg/mL | 2 µg/mL (≈ 2.67 µM) | 0.5 µg/mL (≈ 0.668 µM) | 0.06 µg/mL (≈ 0.0801 µM) | > 128 µg/mL | – | – | – | – | – | –
4 | CC[C@H]1OC(=O)[C@@](C)(F)C(=O)[C@H](C)[C@@H](O[C@@H]2O[C@H](C)C[C@H](N(C)C)[C@H]2O)[C@](C)(OCC#Cc2cc(-c3ncccn3)no2)C[C@@H](C)C(=O)[C@H](C)[C@H]2NC(=O)O[C@@]21C | 0.008 µg/mL (≈ 0.01 µM) | 0.03 µg/mL (≈ 0.0375 µM) | 2 µg/mL (≈ 2.5 µM) | 0.008 µg/mL (≈ 0.01 µM) | 2 µg/mL (≈ 2.5 µM) | 2 | 4 | Dose-dependent effect | 0.016 µg/mL (≈ 0.02 µM) | Dose-dependent effect | –
5 | CC[C@H]1OC(=O)[C@@](C)(F)C(=O)[C@H](C)[C@@H](O[C@@H]2O[C@H](C)C[C@H](N(C)C)[C@H]2O)[C@](C)(OCC#Cc2cc(-c3cccnn3)no2)C[C@@H](C)C(=O)[C@H](C)[C@H]2NC(=O)O[C@@]21C | 0.008 µg/mL (≈ 0.01 µM) | 0.03 µg/mL (≈ 0.0375 µM) | 2 µg/mL (≈ 2.5 µM) | 0.008 µg/mL (≈ 0.01 µM) | 1 µg/mL (≈ 1.25 µM) | 2 | 4 | Dose-dependent effect | 0.016 µg/mL (≈ 0.02 µM) | Dose-dependent effect | Active
